In experiment [1] the target is T1, Tyrosine-protein phosphatase non-receptor type 1 (Homo sapiens, UniProt P18031).
T1 sequence (P18031 whole entry): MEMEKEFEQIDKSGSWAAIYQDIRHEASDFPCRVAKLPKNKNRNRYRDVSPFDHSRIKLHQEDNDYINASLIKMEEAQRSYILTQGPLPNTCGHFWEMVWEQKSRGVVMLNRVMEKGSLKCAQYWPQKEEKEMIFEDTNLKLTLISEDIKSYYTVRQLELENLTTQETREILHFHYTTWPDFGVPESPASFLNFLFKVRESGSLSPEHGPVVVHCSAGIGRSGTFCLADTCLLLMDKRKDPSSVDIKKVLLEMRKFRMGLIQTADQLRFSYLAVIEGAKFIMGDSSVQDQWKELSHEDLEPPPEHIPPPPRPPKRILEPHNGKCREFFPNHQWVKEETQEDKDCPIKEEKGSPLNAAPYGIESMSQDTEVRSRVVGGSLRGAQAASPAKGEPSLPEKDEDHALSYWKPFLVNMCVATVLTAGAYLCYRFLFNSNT
The experiment can be described thus: Inhibition of PTP1B (unknown origin) assessed as decrease in p-nitrophenolate formation using pNPP as substrate incubated for 15 mins by spectrophotometric method.

Experiment [2] in a line: Antioxidant activity assessed as DPPH radical scavenging activity. It counts as functional.
For experiment [3], the target named is T1, Tyrosine-protein phosphatase non-receptor type 1. The experiment can be described thus: Inhibition of PTP1B (unknown origin) assessed as decrease in p-nitrophenolate formation using pNPP as substrate by Dixon plot analysis. The procedure, abridged:
(§1)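 Kinetic analysis of human recombinant PTP1B with p-NPP substrate, run at several inhibitor levels. Ki was obtained from Dixon plots, and the inhibition mode from Lineweaver–Burk plots.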

For experiment [4], the target named is T2, Tyrosine-protein phosphatase non-receptor type 1 (Homo sapiens) (UniProt P18031).
T2 sequence (whole entry): T1 sequence (P18031 whole entry)
In words: Noncompetitive inhibition of PTP1B (unknown origin) assessed as decrease in p-nitrophenolate formation using pNPP as substrate by Lineweaver-Burk plot analysis. The procedure, abridged:
as §1

The source made the active and inactive calls. The calls are words filed in the database; no cut-off is given here. Some results are limits rather than exact numbers.

As for `O=COC[C@H]1O[C@@H](Oc2c(O)cc(O)cc2/C=C/c2ccc(O)cc2)[C@H](O)[C@@H](O)[C@@H]1O`, the IC50 (usually the concentration that inhibits the measured activity by half) in experiment [1] was > 50 µM.
`Oc1ccc(/C=C/c2cc(O)cc(O)c2O[C@@H]2OC[C@@H](O)[C@H](O)[C@H]2O)cc1`: the IC50 in experiment [1] is > 50 µM.
With `Oc1ccc(/C=C/c2cc(O)cc(O)c2O)cc1`, the concentration for half-maximal inhibition (IC50) worked out at 12.1 µM in experiment [1] and 0.4 mM in experiment [2].
In the case of `COc1cc(/C=C/C(=O)O[C@@H]2[C@@H](O)[C@H](Oc3c(O)cc(O)cc3/C=C/c3ccc(O)cc3)O[C@H](CO)[C@H]2O)ccc1O`, the IC50 in experiment [1] is 27.4 µM.
The same measure, in the same setting: the value for `O=C(O[C@H]1[C@H](Oc2c(O)cc(O)cc2/C=C/c2ccc(O)cc2)O[C@H](CO)[C@@H](O)[C@@H]1O)c1cc(O)c(O)c(O)c1` was > 50 µM.
Same read-out and setting: the value for `Oc1ccc(/C=C/c2cc(O)cc(O)c2)cc1` [RESVERATROL] was > 50 µM.
The same measure, in the same setting: the value for `CC(=O)OC[C@H]1O[C@@H](Oc2c(O)cc(O)cc2/C=C/c2ccc(O)cc2)[C@H](O)[C@@H](O)[C@@H]1O` was > 50 µM.
Take `COc1cc(/C=C/C(=O)O[C@H]2[C@H](Oc3c(O)cc(O)cc3/C=C/c3ccc(O)cc3)O[C@H](CO)[C@@H](O)[C@@H]2O)ccc1O`: the IC50 in experiment [1] was > 50 µM.
On the same count and under the same terms, the value for `OC[C@H]1O[C@@H](Oc2c(O)cc(O)cc2/C=C/c2ccc3c(c2)[C@H](c2cc(O)cc(O)c2O[C@@H]2O[C@H](CO)[C@@H](O)[C@H](O)[C@H]2O)[C@@H](c2ccc(O)cc2)O3)[C@H](O)[C@@H](O)[C@@H]1O` was 32.2 µM.
`Oc1ccc([C@@H]2Oc3ccc(/C=C/c4cc(O)cc(O)c4O)cc3[C@H]2c2cc(O)cc(O)c2O)cc1`: the IC50 in experiment [1] turned out to be 1.9 µM. The Ki (as a rule, the dissociation constant of the complex between target and ligand, obtained from inhibition or displacement) in experiment [3] came out at 920 nM. Moreover, the inhibition entry in experiment [4] was “Active”.
For `Oc1ccc([C@H]2Oc3ccc(/C=C/c4cc(O)cc(O)c4O)cc3[C@@H]2c2cc(O)cc(O)c2O)cc1` the same measures were 2.1 µM, 1020 nM and “Active”.
Regarding `OC[C@H]1O[C@@H](Oc2c(O)cc(O)cc2/C=C/c2ccc3c(c2)[C@@H](c2cc(O)cc(O)c2O[C@@H]2O[C@H](CO)[C@@H](O)[C@H](O)[C@H]2O)[C@H](c2ccc(O)cc2)O3)[C@H](O)[C@@H](O)[C@@H]1O`, the IC50 in experiment [1] turned out to be 34.9 µM.
On the same count and under the same terms, the value for `OC[C@H]1O[C@@H](Oc2c(O)cc(O)cc2[C@H]2c3c(cc(O)c(O[C@@H]4O[C@H](CO)[C@@H](O)[C@H](O)[C@H]4O)c3/C=C/c3ccc(O)cc3)O[C@@H]2c2ccc(O)cc2)[C@H](O)[C@@H](O)[C@@H]1O` was > 50 µM.
As to `OC[C@H]1O[C@@H](Oc2c(O)cc(O)cc2/C=C/c2ccc(O)cc2)[C@H](O)[C@@H](O)[C@@H]1O`, the figures for the 50% inhibitory concentration (IC50) in experiment [1] and in experiment [2] were > 50 µM and 40 mM, respectively.
For the molecule `CC(=O)O[C@@H]1[C@@H](O)[C@H](Oc2c(O)cc(O)cc2/C=C/c2ccc(O)cc2)O[C@H](CO)[C@H]1O`, the IC50 in experiment [1] was 37.6 µM.
On the same count and under the same terms, the value for `C[C@@H]1O[C@@H](Oc2c(O)cc(O)cc2/C=C/c2ccc(O)cc2)[C@H](O)[C@H](O)[C@H]1O` was > 50 µM; that for `COc1cc([C@@H]2CC(=O)Oc3cc(O)c(O[C@@H]4O[C@H](CO)[C@@H](O)[C@H](O)[C@H]4O)c(/C=C/c4ccc(O)cc4)c32)ccc1O` was > 50 µM.
For `OC[C@H]1O[C@@H](OC[C@H]2O[C@@H](Oc3c(O)cc(O)cc3/C=C/c3ccc(O)cc3)[C@H](O)[C@@H](O)[C@@H]2O)[C@H](O)[C@@H](O)[C@@H]1O`, the IC50 in experiment [1] is > 50 µM.
Turning to `O=C(O)c1cc(O)cc(O)c1C(=O)Cc1ccc(O)cc1`, the IC50 in experiment [1] is > 50 µM.
